By MIC is commonly meant the smallest concentration in the dilution series that meets the test's criterion for growth inhibition. A low value points to greater potency. A word on the IC50: it is the point on the concentration scale where inhibition reaches its midpoint. Usually MIC50 stands for the lowest concentration that inhibits either 50% of growth or 50% of the strains tested, depending on the study. Read a low MIC50 as higher susceptibility.

The values below come from ChEMBL document CHEMBL4837261, “Optimization of TopoIV Potency, ADMET Properties, and hERG Inhibition of 5-Amino-1,3-dioxane-Linked Novel Bacterial Topoisomerase Inhibitors: Identification of a Lead with In Vivo Efficacy against MRSA” (J Med Chem, 2021).

For assay [1], the system named is Staphylococcus aureus. Description: Antibacterial activity against Staphylococcus aureus ATCC 29213 by CLSI method. The class given is functional.
In assay [2] the test system is Staphylococcus aureus. Description: Antibacterial activity against methicillin-resistant Staphylococcus aureus USA300 by CLSI method. Format: functional.
The target of assay [3] is DNA gyrase (Staphylococcus aureus, UniProt P0A0K8+P20831). Description: Inhibition of Staphylococcus aureus Gyrase supercoiling activity assessed as reduction in supercoiling pBR322 DNA by measuring relaxation by bromophenol blue staining based TAE gel method. Format: protein-complex assay.
The target of a further assay is Topoisomerase IV (Staphylococcus aureus, UniProt P0C1S7+P0C1U9). Description: Inhibition of Staphylococcus aureus topoisomerase IV decatenation activity using kDNA as substrate by ethidium bromide/bromophenol blue staining based agarose gel electrophoresis analysis. Format: protein-complex assay.
In assay [4] the test system is Staphylococcus aureus. In words: Antibacterial activity against Staphylococcus aureus 3527 by CLSI method. Format: functional.
The test system of assay [5] is Staphylococcus aureus. Description: Antibacterial activity against Staphylococcus aureus harbouring GyrA D83N mutant by CLSI method. The class given is functional.
Assay [6] can be described thus: Growth inhibition of human K/VP.5 cells incubated for 48 hrs by NBTI cell counting analysis. The class given is functional. To be noted: K562, 48 h.
The test system of assay [7] is Staphylococcus aureus. Description: Antibacterial activity against cystic fibrosis isolate Staphylococcus aureus by CLSI method. The class given is functional.
The test system of assay [8] is Staphylococcus aureus. In words: Selectivity index, ratio of IC50 for inhibition of Staphylococcus aureus topoisomerase IV decatenation activity to IC50 for inhibition of Staphylococcus aureus DNA gyrase supercoiling activity. A digest of the protocol:
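Both IC50s were measured in gel-based assays with S. aureus enzymes: supercoiling inhibition for DNA gyrase and decatenation inhibition for TopoIV. The ratio is TopoIV IC50 divided by gyrase IC50.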

Assay [9] deals with DNA gyrase (Staphylococcus aureus, UniProt P0A0K8+P20831, D83N). In words: Inhibition of Staphylococcus aureus DNA Gyrase D83N mutant assessed as reduction in supercoiling pBR322 DNA by measuring relaxation by bromophenol blue staining based TAE gel method.
The subject of assay [10] is Staphylococcus aureus. In words: Antibacterial activity against Staphylococcus aureus by CLSI method. Format: functional. The procedure, abridged: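 MICs were determined by broth microdilution per CLSI guidelines, in triplicate at minimum. Strains were S. aureus ATCC 29213, MRSA USA300 and a cystic fibrosis respiratory isolate, and ranges are given where seen.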

The next assay concerns Enterococcus sp. In words: Antibacterial activity against Enterococcus sp. by CLSI method. Format: functional.
The next assay relates to Streptococcus pneumoniae. In words: Antibacterial activity against Streptococcus pneumoniae by CLSI method. Format: functional.
A further assay deals with Acinetobacter baumannii. In words: Antibacterial activity against Acinetobacter baumannii by CLSI method. The class given is functional.

Converted amounts (≈) assume the structure as drawn.

Consider `COc1ccc2ncc(F)c(C(O)C[C@H]3OC[C@H](NCc4cc5c(cn4)OCCO5)CO3)c2n1` (mixture of isomers), for which the MIC in the assay with Staphylococcus aureus [1] worked out at 0.5 µg/mL (≈ 1.06 µM); with Staphylococcus aureus [2], 1 µg/mL (≈ 2.12 µM); in the assay on Staphylococcus aureus [4], 1 µg/mL (≈ 2.12 µM); with Staphylococcus aureus [5], 16 µg/mL (≈ 33.9 µM). In addition, the concentration for half-maximal inhibition (IC50) at DNA gyrase [3] was 160 nM; on Topoisomerase IV, 8800 nM; in [6], 232000 nM.
On to `COc1ccc2ccc(F)c(C[C@H](O)[C@H]3OC[C@H](NCc4ccc(Cl)c(Cl)c4)CO3)c2n1`, for which the MIC came to 0.25 µg/mL (≈ 0.519 µM) with Staphylococcus aureus [1]; 0.5 µg/mL (≈ 1.04 µM) with Staphylococcus aureus [2]; 0.25 µg/mL (≈ 0.519 µM) against Staphylococcus aureus [7]; 0.25 µg/mL (≈ 0.519 µM) in the assay on Staphylococcus aureus [4]; 4 µg/mL (≈ 8.31 µM) against Staphylococcus aureus [5]. In addition, the IC50 on DNA gyrase [3] was determined as 43 nM; against Topoisomerase IV, 2300 nM. In addition, in the assay with Staphylococcus aureus [8], the Ratio IC50 was 54.
`COc1ccc2ncc(F)c(C[C@H](O)[C@H]3OC[C@H](NCc4cc5c(cn4)OCCC5)CO3)c2n1`: the MIC was found to be 0.125 µg/mL (≈ 0.266 µM) against Staphylococcus aureus [1], 0.5 µg/mL (≈ 1.06 µM) in the assay on Staphylococcus aureus [7], 0.5 µg/mL (≈ 1.06 µM) in the assay with Staphylococcus aureus [4] and 8 µg/mL (≈ 17 µM) against Staphylococcus aureus [5]. Moreover, the IC50 at DNA gyrase [3] was determined as 140 nM; at Topoisomerase IV it was 1300 nM; on DNA gyrase [9], 13000 nM; in assay [6] it was 80500 nM.
`COc1ccc2ccc(F)c(C[C@H](O)[C@H]3OC[C@H](NCc4ccc5c(n4)NC(=O)CO5)CO3)c2n1`: the MIC against Staphylococcus aureus [1] came to 0.25 µg/mL (≈ 0.516 µM); in the assay with Staphylococcus aureus [2], 0.25 µg/mL (≈ 0.516 µM); in the assay with Staphylococcus aureus [7], 0.5 µg/mL (≈ 1.03 µM); in the assay on Staphylococcus aureus [4] it was 0.25 µg/mL (≈ 0.516 µM); in the assay with Staphylococcus aureus [5] it was 2 µg/mL (≈ 4.13 µM). Besides, the IC50 on DNA gyrase [3] was 95 nM; against Topoisomerase IV it was 990 nM; at DNA gyrase [9], 69000 nM; in assay [6] it was more than 50000 nM.
Turning to `COc1ccc2ncc(F)c(C[C@H](O)[C@H]3OC[C@H](NCc4ccc(Cl)c(Cl)c4)CO3)c2n1`, the minimum inhibitory concentration (MIC) is not above 0.25 µg/mL against Staphylococcus aureus [1]; 0.125 µg/mL (≈ 0.259 µM) with Staphylococcus aureus [2]; 0.125 µg/mL (≈ 0.259 µM) with Staphylococcus aureus [7]; 0.125 µg/mL (≈ 0.259 µM) in the assay on Staphylococcus aureus [4]; 4 µg/mL (≈ 8.29 µM) with Staphylococcus aureus [5]. In addition, the MIC50 against Staphylococcus aureus [10] was 0.06 µg/mL (≈ 0.124 µM); in the assay with Enterococcus sp., 0.06 µg/mL (≈ 0.124 µM); in the assay on Streptococcus pneumoniae, 4 µg/mL (≈ 8.29 µM); against Acinetobacter baumannii, more than 64 µg/mL. The IC50 at DNA gyrase [3] turned out to be 160 nM; at Topoisomerase IV, 1100 nM; on DNA gyrase [9] it was 5500 nM; in assay [6], 22200 nM.
In the case of `COc1ccc2ncc(F)c(C[C@H](O)[C@H]3OC[C@H](NCc4ccc5c(n4)NC(=O)CO5)CO3)c2c1`, the minimum inhibitory concentration (MIC) turned out to be 0.5 µg/mL (≈ 1.03 µM) in the assay with Staphylococcus aureus [1]; 0.25 µg/mL (≈ 0.516 µM) in the assay with Staphylococcus aureus [2]; 0.5 µg/mL (≈ 1.03 µM) in the assay on Staphylococcus aureus [7]; 0.25 µg/mL (≈ 0.516 µM) against Staphylococcus aureus [4]; 4 µg/mL (≈ 8.26 µM) with Staphylococcus aureus [5]. Also, the half-maximal inhibitory concentration (IC50) at DNA gyrase [3] was 84 nM; on Topoisomerase IV, 1300 nM; at DNA gyrase [9], 1900 nM; in [6] it was more than 50000 nM.
As to `COc1ccc2ncc(F)c(C[C@H](O)[C@H]3OC[C@H](NCc4cc5c(cn4)OCCO5)CO3)c2c1`, the MIC in the assay on Staphylococcus aureus [1] was 0.25 µg/mL (≈ 0.53 µM); against Staphylococcus aureus [2] it was 0.5 µg/mL (≈ 1.06 µM); against Staphylococcus aureus [7] it was 0.5 µg/mL (≈ 1.06 µM); with Staphylococcus aureus [4], 0.5 µg/mL (≈ 1.06 µM); in the assay on Staphylococcus aureus [5], more than 8 µg/mL. The MIC50 came to 0.25 µg/mL (≈ 0.53 µM) in the assay with Staphylococcus aureus [10], 0.12 µg/mL (≈ 0.255 µM) with Enterococcus sp., 2 µg/mL (≈ 4.24 µM) against Streptococcus pneumoniae and 64 µg/mL (≈ 136 µM) with Acinetobacter baumannii. The 50% inhibitory concentration (IC50) worked out at 42 nM on DNA gyrase [3] and 5700 nM at Topoisomerase IV. In the assay with Staphylococcus aureus [8], the Ratio IC50 came out at 136.
For `COc1ccc2ncc(=O)n(CC(O)[C@H]3OC[C@H](NCc4ccc5c(c4)OCCO5)CO3)c2c1` (mixture of isomers), the MIC in the assay with Staphylococcus aureus [1] was 0.125 µg/mL (≈ 0.266 µM); in the assay on Staphylococcus aureus [2] it was 0.5 µg/mL (≈ 1.06 µM); against Staphylococcus aureus [7], 0.25 µg/mL (≈ 0.532 µM); in the assay on Staphylococcus aureus [4], 0.5 µg/mL (≈ 1.06 µM); in the assay with Staphylococcus aureus [5], 8 µg/mL (≈ 17 µM). Further, the figures for the IC50 (on DNA gyrase [3]; at Topoisomerase IV; in [6]) were 19 nM, 4000 nM and 71100 nM, respectively.
`COc1ccc2ncc(F)c(C(O)C[C@H]3OC[C@H](NCc4ccc5c(c4)OCCO5)CO3)c2n1` (mixture of isomers): the MIC was not above 0.25 µg/mL in the assay on Staphylococcus aureus [1]; 0.25 µg/mL (≈ 0.53 µM) with Staphylococcus aureus [2]; 0.5 µg/mL (≈ 1.06 µM) in the assay on Staphylococcus aureus [7]; not above 0.25 µg/mL against Staphylococcus aureus [4]; 8 µg/mL (≈ 17 µM) with Staphylococcus aureus [5]. The half-inhibitory concentration (IC50) at DNA gyrase [3] stood at 22 nM; against Topoisomerase IV, 3200 nM; in [6] it was 39200 nM.
With `COc1ccc2ncc(F)c(C(O)C[C@H]3OC[C@H](NCc4cc5c(nn4)OCCS5)CO3)c2c1` (mixture of isomers), the minimum inhibitory concentration (MIC) in the assay on Staphylococcus aureus [1] stood at 0.5 µg/mL (≈ 1.02 µM); with Staphylococcus aureus [2], 1 µg/mL (≈ 2.05 µM); with Staphylococcus aureus [7], 1 µg/mL (≈ 2.05 µM); with Staphylococcus aureus [4], 1 µg/mL (≈ 2.05 µM); against Staphylococcus aureus [5], 16 µg/mL (≈ 32.8 µM). Also, the IC50 at DNA gyrase [3] was 370 nM; at Topoisomerase IV it was 11000 nM; in assay [6], more than 200000 nM.
